Measured values gathered from unrelated publications.
Lines come from different studies, so protocols differ.

The Tmax of COc1ccc(C[C@@H](C(=O)NO)n2cc(CNS(=O)(=O)c3ccc(-c4ccccc4)s3)nn2)cc1 is reported as 0.333 h (female CD-1 mouse; plasma; intraperitoneal; 50 mg/kg).
For O=S(=O)(c1ccc(-c2ccc3nccc(Nc4ccncn4)c3c2)cc1)N1CCOCC1, the Tmax was 0.25 h (female BALB/c mouse; plasma; intraperitoneal; 10 mg/kg).
With Cc1cc(NC(=O)c2cccc3cc(-c4cccc5[nH]nc(N)c45)ccc23)ccc1F the Tmax was 1 h (male CD-1 mouse; plasma; oral; 10 mg/kg).
For CN1CCN(C(=O)CN[C@@H]2C[C@H]2c2ccc(OCc3ccccc3)cc2)CC1, the Tmax was 0.08 h (mouse; plasma; intraperitoneal; 10 mg/kg).
COc1ccc2c3c1O[C@H]1C[C@@H](OC(=O)c4ccccc4)C=C[C@@]31CCN(C)C2 has a Tmax of 0.05 h (mouse; brain; intravenous; 3 mg/kg).
CNC(=O)[C@H](Cc1c[nH]cn1)NC(=O)CN(CCCc1ccccc1)CC(=O)O has a Tmax of 0.167 h (male C57BL/6 mouse; plasma; intraperitoneal; 30 mg/kg).
The Tmax of OC[C@H]1O[C@@H](c2ccc(Cl)c(Cc3ccc(O[C@H]4CCOC4)cc3)c2)[C@H](O)[C@@H](O)[C@@H]1O is reported as 0.25 h (CD-1 mouse; plasma; oral; 10 mg/kg).
CCc1cc(C(=O)NC)c2nccc(N3CCc4c(cc(Cn5ccnc5)cc4-c4cn(C)nc4C(F)(F)F)C3=O)c2c1 gave a Tmax of 0.5 h (male CD-1 mouse; plasma; oral; 150 mg/kg).
For Cc1cc(Nc2ccc(S(F)(F)(F)(F)F)cc2)n2ccnc2n1, the Tmax was 0.5 h (male Swiss mouse; plasma; oral; 100 mg/kg; single dose).
COc1nc(-c2cc(C)c(N[C@@H](C)c3ccc(F)cc3)nn2)ccc1-n1cnc(C)c1 gave a Tmax of 1 h (male CD-1 mouse; plasma; oral; 5 mg/kg; single dose).
The Tmax of CC=Cc1ccc(O)c(OC)c1 is reported as 0.0833 h (mouse; brain; intranasal; 100 mg/kg).
For COc1ccc2nccc(N3CCc4c(cc(Cn5ccnc5)cc4-c4cn(C)nc4C(F)(F)F)C3=O)c2c1, the Tmax was 0.7 h (male CD-1 mouse; plasma; oral; 10 mg/kg).
CC(C)c1cnn2c(NCc3ccccc3)cc(NC[C@H]3CCNC[C@@H]3O)nc12 gave a Tmax of 6 h (female nude mouse; tumour; oral; 100 mg/kg; tumour-bearing).
The Tmax of CC(C)(C)c1ccc(O)c(CN(Cc2cc(C(C)(C)C)ccc2O)C2CCC(NC(N)=O)CC2)c1 (stereo not shown) is reported as 0.5 h (male C57BL/6 mouse; plasma; oral; 10 mg/kg; single dose).
COc1ccc(C(O)COc2ccc(-c3csc(-c4ccc(OCC(O)c5ccc(OC)c(OC)c5)cc4)n3)cc2)cc1OC (stereo not shown) has a Tmax of 1 h (C57BL/6 mouse; plasma; oral; 30 mg/kg).
With CS(=O)(=O)CCNCc1ccc(-c2ccc3ncnc(Nc4ccc(OCc5cccc(F)c5)c(Cl)c4)c3c2)o1 the Tmax was 8 h (nude mouse; plasma; oral; 200 mg/kg; single dose).
For CCc1ccc(Cc2cc([C@@H]3O[C@H](CO)[C@@H](O)[C@H](O)[C@H]3O)cc3c2CCC3)cc1, the Tmax was 0.5 h (male C57BL/6 mouse; plasma; oral; 3 mg/kg).
For CC(C)NC(=O)COc1cccc(-c2nc(Nc3ccc4[nH]ncc4c3)c3ccccc3n2)c1, the Tmax was at most 2 h (male C57BL/6 mouse; plasma; oral; 100 mg/kg).
The Tmax of NC(=O)c1cc(Oc2ccc(NC(=O)Nc3ccc(Cl)c(C(F)(F)F)c3)c(F)c2)cc[n+]1[O-] is reported as 7.5 h (mouse; plasma; oral; 10 mg/kg; single dose).
With C=CC(=O)N1CC2CC(n3nc(-c4ccc(C(=O)Nc5ccccn5)cc4)c4c(N)ncnc43)CC2C1 (stereo not shown) the Tmax was 1 h (SCID mouse; plasma; oral; 5 mg/kg).
For CN1CCC[C@H](CN2c3ccccc3Sc3ccccc32)C1.O=C(O)CCC(=O)O, the Tmax was 2 h (mouse; plasma; oral; 64 mg/kg; single dose).
For Cc1ccc2cncc(N3CCc4c(cc(Cn5ccnc5)cc4-c4cn(C)nc4C(F)(F)F)C3=O)c2c1, the Tmax was 1.3 h (male CD-1 mouse; plasma; oral; 50 mg/kg).
CC(C)(C)c1cc(NC(=O)Nc2ccc(Oc3ccnc4[nH]c(=O)cnc34)cc2F)n(-c2ccccc2)n1 gave a Tmax of 0.083 h (BALB/c mouse; plasma; intravenous; 2 mg/kg).
With CC(C)(Nc1nc(-c2ccccn2)nc2ccccc12)c1ccccn1 the Tmax was 5.7 h (female BALB/c mouse; plasma; oral; 50 mg/kg).
The Tmax of CCCc1c(C2CCCCN2CCN2CCOCC2)[nH]c2cc(OC(F)(F)F)ccc12 (stereo not shown) is reported as 1 h (male mouse; plasma; oral; 30 mg/kg).
The Tmax of COc1cc(/C=C/C(=O)CC(=O)/C=C/c2ccc(O)c(OC)c2)ccc1O is reported as 2 h (HPLC; Swiss mouse; plasma; oral; 2 g/kg).
For COc1nc(-c2cc(C)c(N[C@@H](C)c3cc(F)cc(F)c3)nn2)ccc1-n1cnc(C)c1, the Tmax was 1 h (male CD-1 mouse; plasma; oral; 5 mg/kg; single dose).
Cc1ccc(NC(=O)c2ccc(CN3CCN(C)CC3)cc2)cc1Nc1nccc(-c2cncc(-c3oncc3C)c2)n1 gave a Tmax of 4 h (male C57BL/6 mouse; plasma; oral; 100 mg/kg/day).
